# Reference: ChEMBL document CHEMBL5058577, “EUbOPEN Chemogenomics Library 2 (Multiplex)” (2022)
# System: Fibroblast
# Experiment: Multiplex assay against human fibroblast
# Assay type: toxicity, cell-based
# Summary of the method: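 Cells stained live at seeding with Hoechst33342, BioTracker Green Microtubule Cytoskeleton Dye, MitoTracker Red and Annexin V Alexa Fluor 680 were imaged on a CQ1 microscope at 37°C and 5% CO2 after compound addition. Their classification by CellPathfinder machine-learning gating ran from Hoechst high-intensity objects versus normal cells, to healthy, pyknosed or fragmented nuclei among normal cells, to mitotic or apoptotic among pyknosed cells. Tubulin, mitochondrial-mass and membrane-permeability phenotypes are per cents of healthy-nucleus cells.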
# [1] = 12 h, 1 µM, compound concentration 1 uM, replicate 1
# [2] = 12 h, 1 µM, compound concentration 1 uM, replicate 2
# [3] = 12 h, 10 µM, compound concentration 10 uM, replicate 1
# [4] = 12 h, 10 µM, compound concentration 10 uM, replicate 2
# [5] = 24 h, 1 µM, compound concentration 1 uM, replicate 1
# [6] = 24 h, 1 µM, compound concentration 1 uM, replicate 2
# [7] = 24 h, 10 µM, compound concentration 10 uM, replicate 1
# [8] = 24 h, 10 µM, compound concentration 10 uM, replicate 2
# [9] = 48 h, 1 µM, compound concentration 1 uM, replicate 1
# [10] = 48 h, 1 µM, compound concentration 1 uM, replicate 2
# [11] = 48 h, 10 µM, compound concentration 10 uM, replicate 1
# [12] = 48 h, 10 µM, compound concentration 10 uM, replicate 2
smiles,measurement,setting,value
O=C(Nc1cc(-c2ccccc2)nn1-c1ccccc1F)c1ccc([N+](=O)[O-])cc1,Population Apoptotic (%),[1],28%
same,Population Fragmented Nuclei (%),[1],17%
same,Population Healthy Nuclei (%),[1],71%
same,Population Hoechst High Intensity Objects (%),[1],2%
same,Population Membrane Permeable-Phenotype (%),[1],1%
same,Population Mitochondria Different-Phenotype (%),[1],1%
same,Population Mitotic Cells (%),[1],71%
same,Population Normal (%),[1],97%
same,Population Pyknosed Nuclei (%),[1],10%
same,Population Tubulin-Different-Phenotype (%),[1],22%
same,Total Cell Count,[1],138
same,Population Apoptotic (%),[2],32%
same,Population Fragmented Nuclei (%),[2],19%
same,Population Healthy Nuclei (%),[2],55%
same,Population Hoechst High Intensity Objects (%),[2],8%
same,Population Membrane Permeable-Phenotype (%),[2],4%
same,Population Mitochondria Different-Phenotype (%),[2],9%
same,Population Mitotic Cells (%),[2],67%
same,Population Normal (%),[2],91%
same,Population Pyknosed Nuclei (%),[2],25%
same,Population Tubulin-Different-Phenotype (%),[2],53%
same,Total Cell Count,[2],160
same,Population Apoptotic (%),[3],28%
same,Population Fragmented Nuclei (%),[3],10%
same,Population Healthy Nuclei (%),[3],66%
same,Population Hoechst High Intensity Objects (%),[3],2%
same,Population Membrane Permeable-Phenotype (%),[3],1%
same,Population Mitochondria Different-Phenotype (%),[3],4%
same,Population Mitotic Cells (%),[3],71%
same,Population Normal (%),[3],97%
same,Population Pyknosed Nuclei (%),[3],22%
same,Population Tubulin-Different-Phenotype (%),[3],48%
same,Total Cell Count,[3],170
same,Population Apoptotic (%),[4],45%
same,Population Fragmented Nuclei (%),[4],25%
same,Population Healthy Nuclei (%),[4],47%
same,Population Hoechst High Intensity Objects (%),[4],6%
same,Population Membrane Permeable-Phenotype (%),[4],6%
same,Population Mitochondria Different-Phenotype (%),[4],3%
same,Population Mitotic Cells (%),[4],54%
same,Population Normal (%),[4],93%
same,Population Pyknosed Nuclei (%),[4],26%
same,Population Tubulin-Different-Phenotype (%),[4],77%
same,Total Cell Count,[4],149
same,Population Apoptotic (%),[5],53%
same,Population Fragmented Nuclei (%),[5],16%
same,Population Healthy Nuclei (%),[5],74%
same,Population Hoechst High Intensity Objects (%),[5],2%
same,Population Membrane Permeable-Phenotype (%),[5],0%
same,Population Mitochondria Different-Phenotype (%),[5],0%
same,Population Mitotic Cells (%),[5],46%
same,Population Normal (%),[5],97%
same,Population Pyknosed Nuclei (%),[5],9%
same,Population Tubulin-Different-Phenotype (%),[5],18%
same,Total Cell Count,[5],135
same,Population Apoptotic (%),[6],50%
same,Population Fragmented Nuclei (%),[6],25%
same,Population Healthy Nuclei (%),[6],53%
same,Population Hoechst High Intensity Objects (%),[6],7%
same,Population Membrane Permeable-Phenotype (%),[6],6%
same,Population Mitochondria Different-Phenotype (%),[6],2%
same,Population Mitotic Cells (%),[6],50%
same,Population Normal (%),[6],92%
same,Population Pyknosed Nuclei (%),[6],20%
same,Population Tubulin-Different-Phenotype (%),[6],52%
same,Total Cell Count,[6],156
same,Population Apoptotic (%),[7],26%
same,Population Fragmented Nuclei (%),[7],7%
same,Population Healthy Nuclei (%),[7],76%
same,Population Hoechst High Intensity Objects (%),[7],4%
same,Population Membrane Permeable-Phenotype (%),[7],1%
same,Population Mitochondria Different-Phenotype (%),[7],7%
same,Population Mitotic Cells (%),[7],73%
same,Population Normal (%),[7],95%
same,Population Pyknosed Nuclei (%),[7],16%
same,Population Tubulin-Different-Phenotype (%),[7],49%
same,Total Cell Count,[7],163
same,Population Apoptotic (%),[8],28%
same,Population Fragmented Nuclei (%),[8],28%
same,Population Healthy Nuclei (%),[8],53%
same,Population Hoechst High Intensity Objects (%),[8],6%
same,Population Membrane Permeable-Phenotype (%),[8],9%
same,Population Mitochondria Different-Phenotype (%),[8],1%
same,Population Mitotic Cells (%),[8],72%
same,Population Normal (%),[8],93%
same,Population Pyknosed Nuclei (%),[8],18%
same,Population Tubulin-Different-Phenotype (%),[8],69%
same,Total Cell Count,[8],147
same,Population Apoptotic (%),[9],54%
same,Population Fragmented Nuclei (%),[9],23%
same,Population Healthy Nuclei (%),[9],67%
same,Population Hoechst High Intensity Objects (%),[9],7%
same,Population Membrane Permeable-Phenotype (%),[9],1%
same,Population Mitochondria Different-Phenotype (%),[9],0%
same,Population Mitotic Cells (%),[9],45%
same,Population Normal (%),[9],92%
same,Population Pyknosed Nuclei (%),[9],8%
same,Population Tubulin-Different-Phenotype (%),[9],18%
same,Total Cell Count,[9],145
same,Population Apoptotic (%),[10],55%
same,Population Fragmented Nuclei (%),[10],30%
same,Population Healthy Nuclei (%),[10],53%
same,Population Membrane Permeable-Phenotype (%),[10],5%
same,Population Mitochondria Different-Phenotype (%),[10],4%
same,Population Mitotic Cells (%),[10],44%
same,Population Pyknosed Nuclei (%),[10],15%
same,Population Tubulin-Different-Phenotype (%),[10],54%
same,Total Cell Count,[10],183
same,Population Apoptotic (%),[11],66%
same,Population Fragmented Nuclei (%),[11],16%
same,Population Healthy Nuclei (%),[11],70%
same,Population Hoechst High Intensity Objects (%),[11],7%
same,Population Membrane Permeable-Phenotype (%),[11],3%
same,Population Mitochondria Different-Phenotype (%),[11],3%
same,Population Mitotic Cells (%),[11],33%
same,Population Normal (%),[11],92%
same,Population Pyknosed Nuclei (%),[11],12%
same,Population Tubulin-Different-Phenotype (%),[11],55%
same,Total Cell Count,[11],160
same,Population Apoptotic (%),[12],52%
same,Population Fragmented Nuclei (%),[12],31%
same,Population Healthy Nuclei (%),[12],54%
same,Population Hoechst High Intensity Objects (%),[12],5%
same,Population Membrane Permeable-Phenotype (%),[12],6%
same,Population Mitotic Cells (%),[12],47%
same,Population Normal (%),[12],94%
same,Population Pyknosed Nuclei (%),[12],14%
same,Population Tubulin-Different-Phenotype (%),[12],66%
same,Total Cell Count,[12],153
